Tests used:
[1] = molecular target: Macrophage metalloelastase (Homo sapiens, UniProt P39900); assay: In Vitro inhibitory activity against the catalytic domain of the matrix metalloprotease-12
In short: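 Human MMP-12 catalytic domain, expressed in E. coli as inclusion bodies, renatured and affinity-purified. FRET assay in 50 mM HEPES/NaOH pH 7.0, 10 mM CaCl2, 0.02% PEG 8000, 2% DMSO, 25 °C. […] Inhibitor at 0.005-15 µM, 30 min preincubation, ex 330/em 405 nm, triplicate. Four-parameter logistic IC50, then Ki by the Horovitz-Levitski method.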

Collagenase 3 = Collagenase 3 (Homo sapiens, UniProt P45452); assay: In Vitro inhibitory activity against the catalytic domain of the matrix metalloprotease-13
[2] = molecular target: T1, Matrix metalloproteinase-14 (Homo sapiens, UniProt P50281); assay: In vitro inhibitory activity against the catalytic domain of human matrix metalloprotease-14
In short: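 E. coli-expressed human MMP-14 catalytic domain, activated by autocatalysis, at 0.3-5 nM. Assay buffer 50 mM HEPES pH 7.0, 10 mM CaCl2, 0.02% PEG 8000, 2% DMSO, 25 °C. […] Fluorescence ex 330/em 405 nm, triplicate. Ki derived from four-parameter logistic IC50 (Horovitz-Levitski).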

[3] = molecular target: Matrix metalloproteinase-9 (Homo sapiens, UniProt P14780); assay: In vitro inhibition of human matrix metalloprotease-9
Matrix metalloproteinase-9, sequence (P14780 whole entry): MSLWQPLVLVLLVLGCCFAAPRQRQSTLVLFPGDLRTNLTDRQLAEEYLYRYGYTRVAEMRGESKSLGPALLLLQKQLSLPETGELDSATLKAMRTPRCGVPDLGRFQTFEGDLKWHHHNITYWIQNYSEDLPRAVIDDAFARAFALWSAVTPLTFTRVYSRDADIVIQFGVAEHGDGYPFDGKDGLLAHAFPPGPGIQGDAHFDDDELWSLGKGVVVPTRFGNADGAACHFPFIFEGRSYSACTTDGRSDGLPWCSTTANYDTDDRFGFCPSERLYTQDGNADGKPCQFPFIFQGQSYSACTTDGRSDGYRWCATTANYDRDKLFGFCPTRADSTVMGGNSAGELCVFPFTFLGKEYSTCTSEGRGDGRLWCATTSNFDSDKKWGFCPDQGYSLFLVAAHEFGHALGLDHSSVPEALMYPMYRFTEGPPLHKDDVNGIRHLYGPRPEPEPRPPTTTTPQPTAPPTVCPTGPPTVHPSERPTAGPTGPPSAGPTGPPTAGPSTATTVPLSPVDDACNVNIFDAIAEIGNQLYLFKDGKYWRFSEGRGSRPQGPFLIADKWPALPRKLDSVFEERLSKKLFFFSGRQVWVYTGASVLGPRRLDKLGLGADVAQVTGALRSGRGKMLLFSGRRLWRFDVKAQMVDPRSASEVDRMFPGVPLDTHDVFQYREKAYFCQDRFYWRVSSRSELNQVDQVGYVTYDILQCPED
In short: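 Full-length PMNL pro-gelatinase from human plasma buffy coat, activated with trypsin for 10 min at 37 °C, then trypsin inactivated with TKI. […] Buffer 50 mM HEPES pH 7.0, 10 mM CaCl2, 0.02% PEG 8000, 2% DMSO, 25 °C. Inhibitor 0.005-15 µM, 30 min preincubation, triplicate. Ki from logistic IC50 by the Horovitz-Levitski method.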

[4] = molecular target: 72 kDa type IV collagenase (Homo sapiens, UniProt P08253)
72 kDa type IV collagenase, sequence (P08253 whole entry): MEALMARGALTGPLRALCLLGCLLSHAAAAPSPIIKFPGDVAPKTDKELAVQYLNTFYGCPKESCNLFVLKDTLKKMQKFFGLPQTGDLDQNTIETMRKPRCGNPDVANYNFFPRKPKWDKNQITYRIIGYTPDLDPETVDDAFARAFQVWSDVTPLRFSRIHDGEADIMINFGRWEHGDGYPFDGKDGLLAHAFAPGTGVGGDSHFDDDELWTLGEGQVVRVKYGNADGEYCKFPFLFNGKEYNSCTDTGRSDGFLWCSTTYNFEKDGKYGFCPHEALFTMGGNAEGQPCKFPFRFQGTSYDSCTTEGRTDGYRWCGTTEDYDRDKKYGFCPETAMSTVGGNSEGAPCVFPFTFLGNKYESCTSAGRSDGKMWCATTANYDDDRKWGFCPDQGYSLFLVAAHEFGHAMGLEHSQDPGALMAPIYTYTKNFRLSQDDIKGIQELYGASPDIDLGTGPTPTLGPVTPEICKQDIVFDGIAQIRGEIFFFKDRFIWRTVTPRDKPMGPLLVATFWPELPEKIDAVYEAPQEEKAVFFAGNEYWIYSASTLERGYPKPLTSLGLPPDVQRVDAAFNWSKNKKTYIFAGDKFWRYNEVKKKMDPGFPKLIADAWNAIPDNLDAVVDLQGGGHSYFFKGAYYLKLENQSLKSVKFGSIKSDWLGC

Neutrophil collagenase = Neutrophil collagenase (Homo sapiens, UniProt P22894); assay: Inhibitory activity against matrix metalloprotease-8
Neutrophil collagenase, sequence (P22894 whole entry, the tested form may be a part): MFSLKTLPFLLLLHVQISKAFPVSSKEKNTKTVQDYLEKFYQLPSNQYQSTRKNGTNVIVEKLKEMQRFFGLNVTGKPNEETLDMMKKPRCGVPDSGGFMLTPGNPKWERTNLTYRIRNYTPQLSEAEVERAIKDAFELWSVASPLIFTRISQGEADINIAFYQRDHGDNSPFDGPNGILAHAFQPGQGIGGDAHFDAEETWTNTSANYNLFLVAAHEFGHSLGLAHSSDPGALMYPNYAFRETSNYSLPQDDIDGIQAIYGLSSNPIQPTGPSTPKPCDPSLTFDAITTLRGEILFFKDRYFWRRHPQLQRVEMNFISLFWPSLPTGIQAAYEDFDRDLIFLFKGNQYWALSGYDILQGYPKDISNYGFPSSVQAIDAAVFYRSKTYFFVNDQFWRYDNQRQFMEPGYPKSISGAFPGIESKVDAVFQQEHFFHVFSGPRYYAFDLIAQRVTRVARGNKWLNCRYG

[5] = molecular target: T1, Matrix metalloproteinase-14; assay: In vitro inhibitory activity against the ectodomain of the human matrix metalloprotease-14
In short: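 Ectodomain of human MMP-14 (ΔTM) expressed in Pichia pastoris. […] Buffer 50 mM HEPES pH 7.0, 10 mM CaCl2, 0.02% PEG 8000, 2% DMSO, 25 °C. Inhibitor 0.005-15 µM, 30 min preincubation, ex 330/em 405 nm, triplicate. Ki from logistic-fit IC50 by the Horovitz-Levitski method.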

Interstitial collagenase = molecular target: T2, Interstitial collagenase (Homo sapiens, UniProt P03956); assay: In vitro inhibitory activity against full-length human matrix metalloprotease-1
T2 sequence (P03956 whole entry): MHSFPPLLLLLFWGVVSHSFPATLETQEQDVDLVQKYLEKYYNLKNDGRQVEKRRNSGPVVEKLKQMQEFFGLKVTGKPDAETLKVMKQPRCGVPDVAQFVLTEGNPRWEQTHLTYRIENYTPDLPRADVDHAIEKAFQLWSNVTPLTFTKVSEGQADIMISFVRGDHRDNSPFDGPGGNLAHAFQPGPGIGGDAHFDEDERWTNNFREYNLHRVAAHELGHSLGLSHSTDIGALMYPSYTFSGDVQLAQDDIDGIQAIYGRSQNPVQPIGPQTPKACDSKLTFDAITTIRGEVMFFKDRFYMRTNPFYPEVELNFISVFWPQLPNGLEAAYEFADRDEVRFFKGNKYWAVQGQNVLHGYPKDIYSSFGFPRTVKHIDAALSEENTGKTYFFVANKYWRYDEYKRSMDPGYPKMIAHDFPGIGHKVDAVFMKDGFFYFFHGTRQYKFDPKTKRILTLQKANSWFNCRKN

[6] = molecular target: T1, Matrix metalloproteinase-14; assay: Inhibition of matrix metalloprotease-14

Macrophage metalloelastase, sequence (P39900 whole entry, the tested form may be a part): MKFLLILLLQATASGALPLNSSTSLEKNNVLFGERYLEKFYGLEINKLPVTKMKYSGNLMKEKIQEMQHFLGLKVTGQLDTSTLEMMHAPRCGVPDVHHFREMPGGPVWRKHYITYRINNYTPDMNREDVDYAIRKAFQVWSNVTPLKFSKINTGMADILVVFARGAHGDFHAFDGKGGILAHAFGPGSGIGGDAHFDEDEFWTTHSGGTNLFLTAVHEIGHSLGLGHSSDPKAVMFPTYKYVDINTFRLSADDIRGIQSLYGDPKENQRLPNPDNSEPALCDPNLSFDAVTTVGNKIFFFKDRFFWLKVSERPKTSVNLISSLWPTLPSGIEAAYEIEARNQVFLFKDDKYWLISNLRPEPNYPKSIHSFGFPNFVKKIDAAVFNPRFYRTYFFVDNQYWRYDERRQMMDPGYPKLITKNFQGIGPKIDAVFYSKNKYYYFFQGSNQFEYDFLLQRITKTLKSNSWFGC

SMILES: C[C@H](NS(=O)(=O)c1ccccc1)C(=O)NC1=NN=C(C23CC4CC(CC(C4)C2)C3)CS1
- Ki [1]: 410 nM
- Ki (Collagenase 3): > 15000 nM
- Ki [2]: 3070 nM
- Ki [3]: > 15000 nM
- Ki [4]: > 15000 nM
- Ki (Neutrophil collagenase): > 15000 nM

SMILES: Cc1ccc(C2=NN=C(NC(=O)[C@@H](C)NS(=O)(=O)c3ccccc3)SC2)cc1
- Ki [5]: 150 nM
- Ki [1]: 90 nM
- Ki (Interstitial collagenase): 460 nM
- Ki (Collagenase 3): 320 nM
- Ki [2]: 290 nM
- Ki [3]: 210 nM
- Ki [4]: 440 nM
- Ki (Neutrophil collagenase): 220 nM

SMILES: C[C@@H](NS(=O)(=O)c1ccccc1)C(=O)NC1=NN=C(c2ccc(Cl)cc2)CS1
- Ki [5]: 210 nM
- Ki [1]: 320 nM
- Ki (Interstitial collagenase): 210 nM
- Ki [6]: 50 nM
- Ki (Collagenase 3): 140 nM
- Ki [3]: 80 nM
- Ki [4]: 500 nM
- Ki (Neutrophil collagenase): 150 nM

SMILES: C[C@H](NS(=O)(=O)c1ccccc1)C(=O)NC1=NN=C(c2ccc(F)cc2)CS1
- Ki [1]: 280 nM
- Ki (Interstitial collagenase): 440 nM
- Ki (Collagenase 3): 650 nM
- Ki [2]: 440 nM
- Ki [3]: 160 nM
- Ki [4]: 450 nM

SMILES: CC(C)[C@H](NS(=O)(=O)c1ccccc1)C(=O)NC1=NN=C(c2ccc(Cl)cc2)CS1
- Ki [1]: 380 nM
- Ki (Collagenase 3): > 15000 nM
- Ki [2]: 740 nM
- Ki [3]: 200 nM
- Ki [4]: 880 nM
- Ki (Neutrophil collagenase): 780 nM

SMILES: Cc1ccc(C2=NN=C(NC(=O)[C@H](C)NS(=O)(=O)c3ccccc3)SC2)cc1
- Ki [1]: 110 nM
- Ki (Collagenase 3): 620 nM
- Ki [2]: 380 nM
- Ki [3]: 160 nM
- Ki [4]: 410 nM
- Ki (Neutrophil collagenase): 300 nM

SMILES: C[C@H](NS(=O)(=O)c1ccccc1)C(=O)NC1=NN=C(c2ccc(C(F)(F)F)cc2)CS1
- Ki [5]: 390 nM
- Ki [1]: 300 nM
- Ki (Interstitial collagenase): 430 nM
- Ki (Collagenase 3): 570 nM
- Ki [2]: 580 nM
- Ki [3]: 240 nM
- Ki (Neutrophil collagenase): 260 nM

SMILES: CC(C)(NS(=O)(=O)c1ccccc1)C(=O)NC1=NN=C(c2ccc(Cl)cc2)CS1
- Ki [5]: 110 nM
- Ki [1]: 200 nM
- Ki (Interstitial collagenase): 300 nM
- Ki (Collagenase 3): 180 nM
- Ki [2]: 150 nM
- Ki [3]: 90 nM
- Ki [4]: 80 nM
- Ki (Neutrophil collagenase): 480 nM

SMILES: C[C@H](NS(=O)(=O)c1cccs1)C(=O)NC1=NN=C(c2ccc(Cl)cc2)CS1
- Ki [1]: 360 nM
- Ki (Collagenase 3): 3810 nM
- Ki [2]: 250 nM
- Ki [3]: 800 nM
- Ki [4]: 550 nM
- Ki (Neutrophil collagenase): 60 nM

SMILES: C[C@H](NS(=O)(=O)c1ccccc1)C(=O)NC1=NN=C(c2ccc(Br)cc2)CS1
- Ki [1]: 440 nM
- Ki [6]: 340 nM
- Ki (Collagenase 3): 370 nM
- Ki [3]: 160 nM
- Ki [4]: 270 nM
- Ki (Neutrophil collagenase): 110 nM

SMILES: C[C@@H](NS(=O)(=O)c1ccccc1)C(=O)NC1=NN=C(c2ccc(Br)cc2)CS1
- Ki [5]: 180 nM
- Ki [1]: 340 nM
- Ki (Interstitial collagenase): 420 nM
- Ki [6]: 200 nM
- Ki (Collagenase 3): 130 nM
- Ki [3]: 40 nM
- Ki [4]: 150 nM
- Ki (Neutrophil collagenase): 210 nM

SMILES: C[C@H](NS(=O)(=O)Cc1ccccc1)C(=O)NC1=NN=C(c2ccc(Cl)cc2)CS1
- Ki [5]: 180 nM
- Ki [1]: 480 nM
- Ki (Interstitial collagenase): 360 nM
- Ki (Collagenase 3): 120 nM
- Ki [2]: 190 nM
- Ki [3]: 40 nM
- Ki [4]: 90 nM
- Ki (Neutrophil collagenase): 200 nM

SMILES: C[C@H](NS(=O)(=O)c1ccccc1)C(=O)NC1=NN=C(c2ccc(Cl)cc2)CS1
- Ki [5]: 210 nM
- Ki [1]: 520 nM
- Ki (Interstitial collagenase): 650 nM
- Ki (Collagenase 3): 180 nM
- Ki [2]: 100 nM
- Ki [3]: 60 nM
- Ki [4]: 140 nM
- Ki (Neutrophil collagenase): 730 nM

SMILES: C[C@@H](NS(=O)(=O)c1ccccc1)C(=O)NC1=NN=C(c2ccc(C#N)cc2)CS1
- Ki [5]: 400 nM
- Ki [1]: 360 nM
- Ki (Interstitial collagenase): 400 nM
- Ki [6]: 240 nM
- Ki (Collagenase 3): 210 nM
- Ki [3]: 80 nM
- Ki [4]: 210 nM
- Ki (Neutrophil collagenase): 230 nM

SMILES: C[C@H](NS(=O)(=O)c1ccccc1)C(=O)NC1=NN=C(c2ccc(Cl)s2)CS1
- Ki [5]: 200 nM
- Ki [1]: 240 nM
- Ki (Interstitial collagenase): 450 nM
- Ki (Collagenase 3): 470 nM
- Ki [2]: 320 nM
- Ki [3]: 170 nM
- Ki [4]: 1870 nM
- Ki (Neutrophil collagenase): 180 nM

SMILES: C[C@H](NS(=O)(=O)c1ccccc1)C(=O)NC1=NN=C(c2ccc([N+](=O)[O-])cc2)CS1
- Ki [1]: 280 nM
- Ki (Interstitial collagenase): 260 nM
- Ki (Collagenase 3): 260 nM
- Ki [2]: 290 nM
- Ki [3]: 130 nM
- Ki [4]: 300 nM
- Ki (Neutrophil collagenase): 170 nM

SMILES: C[C@@H](NS(=O)(=O)c1ccccc1)C(=O)NC1=NN=C(c2ccc(F)cc2)CS1
- Ki [5]: 330 nM
- Ki [1]: 350 nM
- Ki (Interstitial collagenase): 630 nM
- Ki (Collagenase 3): 300 nM
- Ki [2]: 390 nM
- Ki [3]: 50 nM
- Ki [4]: 340 nM

SMILES: COc1ccc(C2=NN=C(NC(=O)[C@H](C)NS(=O)(=O)c3ccccc3)SC2)cc1
- Ki [1]: 340 nM
- Ki (Interstitial collagenase): 580 nM
- Ki (Collagenase 3): 1330 nM
- Ki [2]: 590 nM
- Ki [3]: 320 nM
- Ki (Neutrophil collagenase): 180 nM

SMILES: C[C@H](NS(=O)(=O)c1ccccc1)C(=O)NC1=NN=C(c2ccc(C#N)cc2)CS1
- Ki [5]: 400 nM
- Ki [1]: 370 nM
- Ki (Interstitial collagenase): 390 nM
- Ki [6]: 240 nM
- Ki (Collagenase 3): 250 nM
- Ki [3]: 80 nM
- Ki [4]: 240 nM
- Ki (Neutrophil collagenase): 220 nM

SMILES: CC(C)[C@@H](NS(=O)(=O)c1ccccc1)C(=O)NC1=NN=C(c2ccc(Cl)cc2)CS1
- Ki [5]: 330 nM
- Ki [1]: 350 nM
- Ki (Interstitial collagenase): 550 nM
- Ki (Collagenase 3): > 15000 nM
- Ki [2]: 590 nM
- Ki [3]: > 15000 nM
- Ki [4]: 850 nM
- Ki (Neutrophil collagenase): 4370 nM

From ChEMBL document CHEMBL1134615, “Structure-based design and synthesis of potent matrix metalloproteinase inhibitors derived from a 6H-1,3,4-thiadiazine scaffold” (J Med Chem, 2001)
